From ChEMBL document CHEMBL1649427, “Inactivation of the glycoside hydrolase NagZ attenuates antipseudomonal beta-lactam resistance in Pseudomonas aeruginosa” (Antimicrob Agents Chemother, 2009) come the findings set out here.

Converted amounts (≈) assume the structure as drawn.

Assay [1] deals with Pseudomonas aeruginosa. In words: Antimicrobial activity against nagZ gene-deficient Pseudomonas aeruginosa PAO1 after 18 hrs by Etest. The note with it: PAO1, 18 h. Type of assay: functional. The gist of the method:
(§1)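 Strains are P. aeruginosa PAO1 and its insertional nagZ-inactivated derivative. MICs were read from Etest strips on Mueller-Hinton agar, following the manufacturer's recommendations. Each determination was done in triplicate.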

Assay [2] concerns Pseudomonas aeruginosa. In words: Antimicrobial activity against Pseudomonas aeruginosa PAO1 after 18 hrs by Etest. Type of assay: functional. The note with it: PAO1, 18 h. The procedure, abridged:
as §1

Assay [3] relates to Pseudomonas aeruginosa. In words: Ratio of MIC for Pseudomonas aeruginosa PAO1 harboring deltaampD::lox deltaampDh2::lox deltaampDh3::lox to MIC for Pseudomonas aeruginosa PAO1 harboring deltaampD::lox deltaampDh2::lox deltaampDh3::lox deltanagZ::Gm.
The test system of assay [4] is Pseudomonas aeruginosa. In words: Antimicrobial activity against Pseudomonas aeruginosa PAO1 harboring deltaampD::lox deltaampDh2::lox deltaampDh3::lox deltanagZ::Gm after 18 hrs by Etest. Type of assay: functional. The note with it: PAO1, 18 h. The procedure, abridged: (§2)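 Etest strips on Mueller-Hinton agar plates, run per the manufacturer's recommendations; MICs determined in triplicate.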

Assay [5] has as its system Pseudomonas aeruginosa. In words: Antimicrobial activity against Pseudomonas aeruginosa PAO1 harboring deltaampD::lox deltaampDh2::lox delta ampDh3::lox after 18 hrs by Etest. In kind it is functional. The note with it: PAO1, 18 h. The procedure, abridged:
as §2

Assay [6] has as its target Beta-lactamase (Pseudomonas aeruginosa (strain ATCC 15692 / PAO1 / 1C / PRS 101 / LMG12228)) (UniProt P24735). In words: Activity of beta-lactamase AmpC in Pseudomonas aeruginosa PAO1 harboring deltaampD::lox deltaampDh2::lox deltaampDh3::lox assessed as nitrocefin hydrolysis after 3 hrs by spectrophotometric analysis. The gist of the method: (§3)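 Strains grown in Mueller-Hinton broth at 37°C to OD600 ~0.5, then cultured 3 h at 37°C with 50 μg/ml cefoxitin (induced) or without. Crude sonic lysates assayed in triplicate at 37°C by continuous assay: nitrocefin (initial 100 μM) hydrolysis followed at 485 nm for 5 min. Specific activity expressed as nmol nitrocefin hydrolyzed/min/mg protein.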

For assay [7], the system named is Pseudomonas aeruginosa. Put plainly: Antimicrobial activity against nagZ gene-deficient Pseudomonas aeruginosa PAO1 harboring plasmid pUCP27 after 18 hrs by broth microdilution method. Type of assay: functional. The note with it: PAO1, 18 h. On the technique in general: In broth dilution the organism is exposed to a series of concentrations in liquid medium.
Assay [8] deals with Pseudomonas aeruginosa. Put plainly: Antimicrobial activity against Pseudomonas aeruginosa PAO1 after 18 hrs by broth microdilution method. The note with it: PAO1, 18 h. In kind it is functional. The gist of the method:
(§4)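 CLSI broth microdilution in cation-adjusted Mueller-Hinton medium with serial β-lactam dilutions. Each well holds 200 μl broth inoculated with ~10⁴ cells from starter cultures at OD600 ~0.5. Plates shaken at 37°C for 18 h. The MIC is read as the lowest antibiotic concentration showing no growth. Triplicate determinations.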

For assay [9], the target named is Beta-lactamase (Pseudomonas aeruginosa (strain ATCC 15692 / PAO1 / 1C / PRS 101 / LMG12228)) (UniProt P24735). In words: Activity of beta-lactamase AmpC in Pseudomonas aeruginosa nagZ gene-deficient PAO1 assessed as nitrocefin hydrolysis after 3 hrs by spectrophotometric analysis. The gist of the method:
as §3

Assay [10] has as its system Pseudomonas aeruginosa. Put plainly: Antimicrobial activity against Pseudomonas aeruginosa PAO1 harboring deltaampD::lox deltaampDh2::lox deltaampDh3::lox after 18 hrs by broth microdilution method. Type of assay: functional. The note with it: PAO1, 18 h. The procedure, abridged: as §4
In assay [11] the test system is Pseudomonas aeruginosa. Put plainly: Antimicrobial activity against nagZ gene-deficient Pseudomonas aeruginosa PAO1 after 18 hrs by broth microdilution method. In kind it is functional. The note with it: PAO1, 18 h. The procedure, abridged: as §4
In assay [12] the target is Beta-lactamase (Pseudomonas aeruginosa (strain ATCC 15692 / PAO1 / 1C / PRS 101 / LMG12228)) (UniProt P24735). Put plainly: Activity of beta-lactamase AmpC in Pseudomonas aeruginosa PAO1 assessed as nitrocefin hydrolysis after 3 hrs by spectrophotometric analysis. The gist of the method:
as §3

The target is the same in assay [13]. In words: Activity of beta-lactamase AmpC in Pseudomonas aeruginosa PAO1 harboring deltaampD::lox deltaampDh2::lox deltaampDh3::lox deltanagZ::Gm assessed as nitrocefin hydrolysis after 3 hrs by spectrophotometric analysis. The gist of the method: as §3
Assay [14] deals with Pseudomonas aeruginosa. Put plainly: Antimicrobial activity against Pseudomonas aeruginosa PAO1 harboring deltaampD::lox deltaampDh2::lox delta ampDh3::lox after 18 hrs by broth microdilution method. The note with it: PAO1, 18 h. Type of assay: functional. The gist of the method:
as §4

In assay [15] the test system is Pseudomonas aeruginosa. In words: Antimicrobial activity against nagZ gene-deficient Pseudomonas aeruginosa PAO1 harboring wild type nagZ gene after 18 hrs by broth microdilution method. Type of assay: functional. The note with it: PAO1, 18 h.

Sequence of Beta-lactamase (Pseudomonas aeruginosa (strain ATCC 15692 / PAO1 / 1C / PRS 101 / LMG12228)) (P24735 27-397 limits assumed): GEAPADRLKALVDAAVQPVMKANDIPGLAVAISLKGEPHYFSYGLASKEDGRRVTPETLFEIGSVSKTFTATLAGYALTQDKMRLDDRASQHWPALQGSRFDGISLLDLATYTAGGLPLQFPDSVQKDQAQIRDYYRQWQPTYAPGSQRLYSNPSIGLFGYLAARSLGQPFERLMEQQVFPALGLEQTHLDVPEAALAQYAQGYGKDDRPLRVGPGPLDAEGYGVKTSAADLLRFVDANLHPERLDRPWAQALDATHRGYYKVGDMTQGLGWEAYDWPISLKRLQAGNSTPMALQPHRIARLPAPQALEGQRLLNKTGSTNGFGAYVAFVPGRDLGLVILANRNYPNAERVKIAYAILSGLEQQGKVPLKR

In general, MIC refers to the least concentration at which growth counts as inhibited. A high value points to weaker potency. On to `CO/N=C(\C(=O)N[C@@H]1C(=O)N2C(C(=O)[O-])=C(C[N+]3(C)CCCC3)CS[C@H]12)c1csc(N)n1`, for which the MIC came to 0.38 µg/mL (≈ 0.791 µM) against Pseudomonas aeruginosa [1], 0.5 µg/mL (≈ 1.04 µM) in the assay on Pseudomonas aeruginosa [2], 3 µg/mL (≈ 6.24 µM) in the assay on Pseudomonas aeruginosa [4] and 12 µg/mL (≈ 25 µM) against Pseudomonas aeruginosa [5]. In the assay on Pseudomonas aeruginosa [3], the Ratio came to 4.

Take `CO[C@@]1(NC(=O)Cc2cccs2)C(=O)N2C(C(=O)O)=C(COC(N)=O)CS[C@@H]21` [CEFOXITIN]: the Activity turned out to be 3940 nmol in assay [6], 95 nmol in [9], 230 nmol in [12] and 1020 nmol in assay [13]. Further, the MIC with Pseudomonas aeruginosa [7] stood at 600 µg/mL (≈ 1400 µM); with Pseudomonas aeruginosa [8], 1600 µg/mL (≈ 3740 µM); in the assay on Pseudomonas aeruginosa [10], 3200 µg/mL (≈ 7490 µM); against Pseudomonas aeruginosa [11] it was 800 µg/mL (≈ 1870 µM); with Pseudomonas aeruginosa [14], 3200 µg/mL (≈ 7490 µM); against Pseudomonas aeruginosa [15], 1200 µg/mL (≈ 2810 µM).

For the compound `C[C@@H](O)[C@H]1C(=O)N2C(C(=O)O)=C(SCCNC=N)C[C@H]12` [IMIPENEM ANHYDROUS], the MIC came to 2 µg/mL (≈ 6.68 µM) against Pseudomonas aeruginosa [1], 3 µg/mL (≈ 10 µM) against Pseudomonas aeruginosa [2], 1.5 µg/mL (≈ 5.01 µM) in the assay with Pseudomonas aeruginosa [4] and 1.5 µg/mL (≈ 5.01 µM) in the assay with Pseudomonas aeruginosa [5].

For `O=C(O)c1cn(C2CC2)c2cc(N3CCNCC3)c(F)cc2c1=O` [CIPROFLOXACIN], the minimum inhibitory concentration (MIC) in the assay on Pseudomonas aeruginosa [8], in the assay on Pseudomonas aeruginosa [10], against Pseudomonas aeruginosa [11] and in the assay on Pseudomonas aeruginosa [14] was 0.2 µg/mL (≈ 0.604 µM) throughout.
